In test [1] the test system is Candida albicans. Briefly: Ratio of fluconazole MIC to compound MIC for Candida albicans ATCC 76615. The format is functional.
Test [2] concerns Bacillus spizizenii. Briefly: Antibacterial activity against Bacillus subtilis ATCC 6633 after overnight incubation by disc diffusion method. The format is functional. In outline: (§1)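 Agar disc diffusion on beef extract–peptone medium (1% peptone, 0.3% beef extract, 0.5% NaCl, […]), compounds dissolved in sterile water; streptomycin sulfate positive control; plates incubated overnight at 37 °C, then MIC recorded (mg/L).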

Test [3] deals with Candida albicans. In words: Antifungal activity against Candida albicans ATCC 76615 after 48 hrs by disc diffusion method. The format is functional. To be noted: ATCC 76615, 48 h. In a few lines: (§2)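 Disc diffusion on modified Sabouraud-chloramphenicol agar (1% peptone, 2% glucose, […]), compounds as sterile-water stocks; fluconazole and polyoxin B positive controls; MIC (mg/L) recorded after 48 h at 37 °C.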

Test [4] deals with Staphylococcus aureus. Briefly: Antibacterial activity against Staphylococcus aureus ATCC 25923 after overnight incubation by disc diffusion method. Format: functional. In a few lines:
as §1

The test system of test [5] is Aspergillus flavus. In words: Antifungal activity against Aspergillus flavus after 48 hrs by disc diffusion method. The format is functional. In outline:
as §2

Test [6] relates to Cryptococcus neoformans. Briefly: Antifungal activity against Cryptococcus neoformans after 48 hrs by disc diffusion method. The format is functional. In outline: as §2
Test [7] relates to Staphylococcus aureus. In words: Antibacterial activity against methicillin-resistant Staphylococcus aureus N315 after overnight incubation by disc diffusion method. Format: functional. In outline: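 Disc diffusion on beef extract-peptone agar (1% peptone, 0.3% beef extract, 0.5% NaCl, […]); compounds dissolved in sterile water; streptomycin sulfate positive control; plates incubated overnight at 37 °C, then MIC (mg/L) recorded.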

Test [8] deals with Bacillus. Briefly: Antibacterial activity against Bacillus proteus after overnight incubation by disc diffusion method. Format: functional. In outline: as §1
Test [9] relates to Pseudomonas aeruginosa. In words: Antibacterial activity against Pseudomonas aeruginosa CR56 after overnight incubation by disc diffusion method. The format is functional. In outline: as §1
A short description of test [10]: Inhibition of Saccharomyces cerevisiae CGMCC 2.145 chitin synthase assessed as UDP-GlcNAc conversion to chitin after 45 mins by ELISA. In a few lines: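 Enzyme prepared from S. cerevisiae cells sonicated at 4 °C in 50 mM Tris–HCl pH 7.0 with protease inhibitors and PMSF; 55,000 g membrane pellet used. Wells hold UDP-GlcNAc plus 320 mM GlcNAc, compound in Tris buffer (final DMSO below 3%), 45 min at 37 °C. Chitin detected with HRP–wheat germ agglutinin, TMB read at 450 nm against a chitin standard curve; IC50 derived.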

In test [11] the test system is Candida albicans. In words: Ratio of polyoxin B MIC to compound MIC for Candida albicans ATCC 76615. Format: functional.
The subject of test [12] is Escherichia coli. Briefly: Antibacterial activity against Escherichia coli JM 109 after overnight incubation by disc diffusion method. The format is functional. In outline:
as §1

Test [13] concerns Aspergillus flavus. In words: Ratio of fluconazole MIC to compound MIC for Aspergillus flavus. Format: functional.
For test [14], the system named is Aspergillus flavus. In words: Ratio of polyoxin B MIC to compound MIC for Aspergillus flavus. Format: functional.

Bounds are passed on as bounds.

Turning to `CN(CC(=O)Nc1ccc(CC#N)cc1)CC(O)Cn1c(=O)c2ccccc2n(C)c1=O.Cl` (stereo not drawn), the Ratio in [1] stood at 8; in [11], 4. Also, the MIC in test [2] is at least 512 µg/mL; in test [3], 4 µg/mL; in [4] it was at least 512 µg/mL; in test [5], 8 µg/mL; in [6] it was 4 µg/mL; in test [7], at least 512 µg/mL. For the same molecule, the MIC in test [8], in test [9] and in [12] was at least 512 µg/mL throughout. The IC50 in test [10] stood at 120 µM.

As for `CN(CC(=O)N(Cc1ccccc1)Cc1ccccc1)CC(O)Cn1c(=O)c2ccccc2n(C)c1=O.Cl` (stereo not drawn), the results for the Ratio in test [13] and in test [14] were 16 and 8, respectively. Also, the MIC in test [2] was at least 512 µg/mL; in [3] it was 64 µg/mL; in test [4], at least 512 µg/mL; in test [5], 4 µg/mL; in test [6] it was 2 µg/mL; in test [7], at least 512 µg/mL. The MIC in test [8], in test [9] and in test [12] was at least 512 µg/mL throughout. The IC50 in [10] is 160 µM.

With `CN(CC(=O)Nc1cccc([N+](=O)[O-])c1)CC(O)Cn1c(=O)c2ccccc2n(C)c1=O.Cl` (stereo not drawn), the Ratio in test [1] was found to be 8; in [13], 16; in test [14] it was 8; in test [11] it was 4. Besides, the MIC in test [2] was at least 512 µg/mL; in [3] it was 4 µg/mL; in test [4] it was at least 512 µg/mL; in test [5] it was 4 µg/mL; in test [6] it was 8 µg/mL; in test [7], at least 512 µg/mL. The MIC in [8], in [9] and in test [12] was at least 512 µg/mL each time. Further, the IC50 in [10] stood at 240 µM.
